We go through five compounds from ChEMBL document CHEMBL1128214, “Structure-based design of sulfonamide-substituted non-peptidic HIV protease inhibitors” (J Med Chem, 1995).

Data set [1] has as its system Human immunodeficiency virus 1. Put plainly: Antiviral potency of compound determined against human immunodeficiency virus type 1. Type of data set: functional, organism-based. An outline of the steps:
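Antiviral activity measured in MT4 cells acutely infected with HIV-1 IIIB; potency reported as IC50.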

The target of data set [2] is Human immunodeficiency virus type 1 protease (Human immunodeficiency virus 1, UniProt Q72874). Put plainly: Inhibitory activity against HIV-1 protease.
A short description of data set [3]: Maximum concentration was determined in an aqueous sodium hydroxide solution adjusted to pH 10 at 10 mg/kg dosage administered perorally in dog. Type of data set: ADME, organism-based, Canis lupus familiaris. Set-up: dose 10 mg/kg, route oral. The following applies: in vivo, po. An outline of the steps:
(§1)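 Single oral dose given as an aqueous sodium hydroxide solution adjusted to pH 10. Plasma concentrations were followed over time. Cmax, tmax and bioavailability (F) were calculated from the time-course data by noncompartmental analysis. Values are mean ± SD.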

Data set [4] in a line: Maximum concentration was determined in an aqueous sodium hydroxide solution adjusted to pH 10 at 5 mg/kg dosage administered perorally in rats. It counts as ADME, organism-based. Set-up: dose 5 mg/kg, route oral. The following applies: rat, in vivo, po. Put shortly: as §1
Data set [5] in a line: Time of maximum concentration was determined in an aqueous sodium hydroxide solution adjusted to pH 10 at 10 mg/kg dosage administered perorally in dog. Type of data set: ADME, organism-based, Canis lupus familiaris. The settings on record: in vivo, po. Also noted: dose 10 mg/kg, route oral. An outline of the steps:
as §1

Data set [6] in a line: Time of maximum concentration was determined in an aqueous sodium hydroxide solution adjusted to pH 10 at 5 mg/kg dosage administered perorally in rats. It counts as ADME, organism-based. Set-up: dose 5 mg/kg, route oral. The following applies: rat, in vivo, po. Put shortly: as §1
The nature of data set [7]: Bioavailability (F) was determined in an aqueous sodium hydroxide solution adjusted to pH 10 at 10 mg/kg dosage administered perorally in dog. The following applies: eutheria, in vivo, po. Type of data set: ADME, organism-based. Put shortly: as §1
Data set [8] in a line: Bioavailability (F) was determined in an aqueous sodium hydroxide solution adjusted to pH 10 at 5 mg/kg dosage administered perorally in rats. It counts as ADME, organism-based. The settings on record: eutheria, in vivo, po. Put shortly:
as §1

Data set [9] can be described thus: The steady-state volume of distribution was determined in an aqueous sodium hydroxide solution adjusted to pH 10 at 2.5 mg/kg administered intravenously dosage in rats. It counts as ADME, organism-based. Set-up: dose 2.5 mg/kg, route intravenous. The following applies: rat, in vivo, iv, read-out: Vss. An outline of the steps: (§2)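 Plasma concentration–time data were analysed by noncompartmental methods. The […] (β) and half-life were estimated, and total body clearance and steady-state volume of distribution were calculated. Values are mean ± SD.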

Data set [10] is described as follows: The total body administered intravenously in dog. Type of data set: ADME, organism-based, Canis lupus familiaris. The following applies: in vivo, iv, read-out: Vss. Put shortly:
as §2

Data set [11] is described as follows: The half life time estimated was determined in an aqueous sodium hydroxide solution adjusted to pH 10 at 5 mg/kg dosage administered intravenously in dog. Type of data set: ADME, organism-based. Set-up: dose 5 mg/kg, route intravenous. The following applies: in vivo, iv. Put shortly: as §2
A short description of data set [12]: The half life time estimated was determined in an aqueous sodium hydroxide solution adjusted to pH 10 at 2.5 mg/kg dosage administered intravenously in rats. It counts as ADME, organism-based. Set-up: dose 2.5 mg/kg, route intravenous. The settings on record: rat, in vivo, iv. Put shortly: as §2

Regarding `O=c1c2c(oc(O)c1C(c1cccc(NS(=O)(=O)c3ccccc3)c1)C1CC1)CCCCCC2` (stereo not drawn), the IC50 in data set [1] worked out at 5000 nM.

For the compound `Cc1cccc(S(=O)(=O)Nc2cccc(C(c3c(O)c4c(oc3=O)CCCCCC4)C3CC3)c2)c1` (stereo not drawn), in [2], the Ki came to 5 nM. Also, the concentration for half-maximal inhibition (IC50) in data set [1] came to 4000 nM.

In the case of `N#Cc1ccc(S(=O)(=O)Nc2cccc(C(c3c(O)c4c(oc3=O)CCCCCC4)C3CC3)c2)cc1` (stereo not drawn), the Cmax stood at 156 µM in data set [3] and 24.2 µM in data set [4]. Besides, the Tmax in data set [5] and in data set [6] was 1 h each time. In addition, the bioavailability was 76.7% in [7] and 41.9% in [8]. Moreover, the results for the Vd in data set [9] and in [10] were 0.11 L/kg and 0.084 L/kg, respectively. Further, the half-life in data set [11] was 6.3 h; in data set [12] it was 3 h. For the same compound, the midpoint of inhibition in [1], the IC50, lay at 1500 nM.

As for `Cc1ccccc1S(=O)(=O)Nc1cccc(C(c2c(O)c3c(oc2=O)CCCCCC3)C2CC2)c1` (stereo not drawn), the Ki in data set [2] was found to be 9 nM. For the same compound, the IC50 in data set [1] was more than 10000 nM.

With `Cc1ccc(S(=O)(=O)Nc2cccc(C(c3c(O)c4c(oc3=O)CCCCCC4)C3CC3)c2)cc1` (stereo not drawn), the Ki in data set [2] stood at 3 nM. This compound showed an IC50 in [1] of 3600 nM.
